Source: PubChem (several laboratories)
Shown are actives, neighbours in structure and some others; about 2.1% of the full set was active somewhere.
CXCR6 block = CXCR6 (human) receptor inhibition. O00574. CHO-K1 PathHunter CXCR6 beta-arrestin, luminescence. inhibition, % at 20 µM. actives 0.36% (n = 360,000). AID 602244; in the data active = inhibition above about 34%, passing the limit was not always enough;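 note: antagonist mode with CXCL16 agonist at 10 nM final; 0% = 10 nM CXCL16 with DMSO and 100% = unstimulated wells without agonist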
Target sequence (O00574 whole entry, looked up): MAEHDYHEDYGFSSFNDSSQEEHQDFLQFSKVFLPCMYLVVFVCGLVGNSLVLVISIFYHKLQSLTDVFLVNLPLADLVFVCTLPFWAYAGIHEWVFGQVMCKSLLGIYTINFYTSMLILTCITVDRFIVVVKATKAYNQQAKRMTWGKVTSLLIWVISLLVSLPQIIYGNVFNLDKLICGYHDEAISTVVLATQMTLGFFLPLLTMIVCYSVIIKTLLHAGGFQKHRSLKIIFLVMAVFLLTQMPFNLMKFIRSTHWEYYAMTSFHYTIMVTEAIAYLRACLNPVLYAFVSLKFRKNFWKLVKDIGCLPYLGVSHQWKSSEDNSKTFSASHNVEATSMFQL
APJ ag = agonists of human APJ apelin receptor | activation, % at 20 µM | CHO-K1 APJ PathHunter beta-arrestin, luminescence; 0% DMSO wells, 100% apelin | actives 0.11% (n = 330,000) | AID 2520;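 active = activation more than six SD over the plate average, tested at 20 µM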;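 note: 0% = DMSO alone and 100% = apelin-13 at 10 nM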
Target sequence (P35414 whole entry, looked up): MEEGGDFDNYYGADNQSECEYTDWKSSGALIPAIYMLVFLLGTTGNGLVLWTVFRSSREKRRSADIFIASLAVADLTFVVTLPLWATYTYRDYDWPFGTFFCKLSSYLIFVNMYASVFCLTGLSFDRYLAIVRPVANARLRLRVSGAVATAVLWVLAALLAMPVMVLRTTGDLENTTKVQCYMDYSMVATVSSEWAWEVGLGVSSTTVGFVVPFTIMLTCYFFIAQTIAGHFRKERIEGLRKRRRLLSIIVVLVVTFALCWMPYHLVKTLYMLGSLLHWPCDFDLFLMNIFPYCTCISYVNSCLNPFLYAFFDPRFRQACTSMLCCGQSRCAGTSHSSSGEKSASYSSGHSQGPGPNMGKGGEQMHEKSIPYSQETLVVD
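Assay system: engineered CHO-K1 APJ arrestin reporter cells; Amount: 1000 CHO-K1 reporter cells seeded per well; Dosing: one dose, 20 µM compound, 1% DMSO; Times: compound stimulation 90 min at 25 °C, detection 60 min; Measured by: luminescent beta-gal fragment complementation, chemiluminescent substrate; Read-out: APJ–arrestin association signal; Controls: DMSO vs Apelin-13 10 nM.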
CCR6 antag = antagonists of human CCR6 receptor | CHO-K1 CCR6 PathHunter beta-arrestin, luminescence, CCL20-stimulated | actives 0.49% (n = 340,000) | P51684 | inhibition, % at 20 µM;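 active = compounds whose inhibition of the agonist-driven luminescence signal at 20 µM reaches about 50%, limit read from the data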;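 note: cells stimulated with CCL20 at 14 nM final; plate controls were DMSO with CCL20 for no effect and DMSO without agonist for full effect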
m5-HT2A agonist = agonists of mouse serotonin 5-HT2A receptor (HTR2A). CHO-K1 mHTR2A beta-arrestin complementation, luminescence; percent of 30 µM serotonin response. activation, % at 7.6 µM. actives 0.66% (n = 360,000). AID 624169;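 active = activation above a run cutoff, the mean activation of all tested compounds plus 3 SD, cut at about 14% in these data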;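 note: 0% = plate median of compound wells and 100% = 30 µM serotonin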
APJ antag = APJ receptor antagonism. P35414. CHO-K1 APJ beta-arrestin complementation, luminescence. inhibition, % at 20 µM. actives 0.32% (n = 330,000);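 active = inhibition above about 40% at 20 µM, limit read from the data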;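 note: cells challenged with 10 nM apelin-13 agonist together with compound; plate controls were apelin-13 plus DMSO wells for no effect and DMSO wells lacking apelin-13 for full effect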
EBI2 block = EBI2 (human) antagonism; EBI2 beta-arrestin recruitment, luminescence, 7a,25-OHC stimulated; inhibition, % at 5 µM; actives 0.81% (n = 360,000); in the data active = inhibition above about 38%;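 note: enzyme fragment complementation signal reports receptor beta-arrestin coupling in cells; 0% = agonist plus DMSO wells and 100% = wells without agonist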
EBI2 antag conf = confirmation of human EBI2 receptor antagonists; shares compounds with EBI2 block; EBI2 beta-arrestin luminescence, 7a,25-OHC antagonism; inhibition, % at 5 µM; actives 29% (n = 2,400); AID 651997;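 active = inhibition of at least 50%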
EBI2 agonist = counter-screen for EBI2 antagonists: EBI2 agonist activity | shares compounds with EBI2 block | EBI2-expressing cells, agonist mode, luminescence, 60 min; 0% vehicle, 100% 7α,25-dihydroxycholesterol control | activation, % at 5 µM | 2,400 tested, under 10 active | AID 652000;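 active = activation of at least 50%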
bGal cs = beta-galactosidase inhibition counter-screen. shares compounds with EBI2 block. purified beta-galactosidase, luminescent Galacton Star, 15 min. inhibition, % at 5 µM. actives 1% (n = 2,400). AID 652176;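 active = replicate-average signal at least 3 plate SD below neutral wells, shown as high inhibition, flagging enzyme-inhibiting false positives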;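 note: 0% = DMSO wells with enzyme and 100% = wells lacking enzyme; higher means stronger loss of beta-gal luminescence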
* = called active by the depositor; x = not tested or not shown.

SMILES	CXCR6 block	APJ ag	CCR6 antag	m5-HT2A agonist	APJ antag	EBI2 block	EBI2 antag conf	EBI2 agonist	bGal cs
COC(=O)c1ccccc1NS(=O)(=O)c1ccc(O)c(C(=O)O)c1	-8.9	-0.9	8.2	-5.5	10.7	1.8	x	x	x
CC1(C(=O)Nc2ccc3[nH]ncc3c2)CCN1C(=O)CC(c1ccccc1)c1ccccc1 (centres undefined)	7.7	x	x	-1.6	x	47.6*	13.1	-0.4	-11.0
Cc1cc(O)c2c(-c3ccccc3)cc(=O)oc2c1	4.1	3.3	10.2	-0.3	16.0	-5.3	x	x	x
Cc1cccc(CC(=O)Nc2ccon2)c1	6.2	-2.5	9.4	4.7	5.3	-3.7	x	x	x
O=C(NC12CC3CC(CC(C3)C1)C2)N1CCN(C2CCCCC2)CC1	-9.0	-4.6	11.2	-0.9	6.7	-6.3	x	x	x
COC(=O)c1cc(=O)n(Cc2ccc3c(c2)OCO3)c(=Nc2ccc(F)cc2)s1	7.0	-5.1	11.4	13.2	3.6	66.1*	34.4	1.0	5.6
NS(=O)(=O)c1ccc(CNc2ncnc3sccc23)cc1	5.0	-0.3	-0.8	3.4	11.6	-3.8	x	x	x
Cc1cccc(N2CC(C(=O)Nc3nc4ccc(S(C)(=O)=O)cc4s3)CC2=O)c1C (centres undefined)	-5.6	-1.8	14.5	-3.2	18.4	2.1	x	x	x
COc1ccc(OCC(=O)N2CCN(C(=O)c3cccc4ccccc34)CC2)cc1	-5.5	-0.2	3.9	2.4	-1.8	69.5*	37.8	-1.2	-12.9
O=C(N/C(=C\c1ccc([N+](=O)[O-])cc1)C(=O)N1CCOCC1)c1ccccc1	-10.1	-3.6	5.3	3.2	17.8	-4.9	x	x	x
COc1ccc(OCCCC(=O)N2CCN(S(=O)(=O)c3cccc(F)c3)CC2)cc1	-9.1	-3.3	9.6	-4.4	11.3	57.7*	29.4	0.1	3.4
CNC(=O)C(C)c1ncc(C(F)(F)F)cc1Cl (centres undefined)	3.3	-0.1	7.7	-3.3	2.1	-17.1	x	x	x
Cc1cc2nc(-c3ccc(SCc4ccc(C#N)cc4)nc3)[nH]c2cc1C	-5.9	8.6	-5.5	-4.5	-6.9	56.1*	40.5	0.2	-9.0
O=C(Cn1cnc2c(cnn2-c2ccccc2)c1=O)Nc1ccc(S(=O)(=O)N2CCOCC2)cc1	-0.5	-1.9	-4.4	-2.1	7.8	-9.2	x	x	x
CCN(CC)C(=S)SCC(=O)c1ccccc1	-3.3	-5.0	15.3	-4.7	-7.2	-3.8	x	x	x
N#C/C(=C\c1ccc(Br)s1)C(=O)N1CCN(c2ccccc2)CC1	8.9	2.5	4.6	2.9	7.4	73.2*	20.6	0.0	8.0
N#Cc1ccc(/C=C\c2nccc3c2[nH]c2ccccc23)cc1	-9.4	1.5	-13.4	-2.7	-11.3	47.8*	24.8	1.7	3.2
OC1CCN(c2c3c(nc4cc(-c5ccc(Cl)cc5)nn24)CCC3)CC1	9.5	6.8	-3.1	6.8	-5.7	43.9*	40.2	0.7	1.2
O=C(COc1ccc(Br)cc1)N1CCc2ccccc2C1	4.2	1.8	17.4	-11.4	2.0	58.3*	73.4*	-0.9	7.3
CSc1nc2ccc(NS(=O)(=O)c3ccc(Br)s3)cc2s1	2.2	2.8	-6.2	0.5	-3.4	5.0	x	x	x
CC(NC(=O)CN(c1cccc(C(F)(F)F)c1)S(=O)(=O)c1ccc(Cl)c([N+](=O)[O-])c1)c1ccccc1 (centres undefined)	-7.0	-0.3	-24.7	-1.9	-24.0	48.3*	39.7	-0.8	-10.7
Cc1cc(N2CCOCC2)nc2ccc(NC(=O)CCC(=O)N3CCN(c4ccc(F)cc4)CC3)cc12	-8.4	3.9	1.2	6.9	-20.7	1.1	x	x	x
COc1ccccc1CNC1CCCc2ccccc21 (centres undefined)	7.4	-3.3	3.2	-3.3	10.9	9.8	x	x	x
COCc1[nH]nc2c1C(c1ccsc1)C(C#N)=C(N)O2 (centres undefined)	2.5	-1.0	-0.2	-1.6	0.2	-38.3	x	x	x
COc1cc(C(=O)N2CCN(CC(O)COc3ccccc3)CC2)cc(OC)c1OC (centres undefined)	-4.8	2.3	2.7	-7.1	-0.9	-1.7	x	x	x
SMILES	CXCR6 block	APJ ag	CCR6 antag	m5-HT2A agonist	APJ antag	EBI2 block	EBI2 antag conf	EBI2 agonist	bGal cs
O=C(CSc1nc2ccc(Nc3nc(N4CCCC4)nc(N4CCCC4)n3)cc2s1)NCc1ccco1	-1.5	3.3	3.9	0.7	0.8	48.9*	17.6	-0.8	-10.5
CSc1nc2ncc3c(n2n1)CC1c2ccccc2CCN1C3=O (centres undefined)	3.8	-6.8	3.3	-2.2	7.0	-10.0	x	x	x
CCc1ccc(C2CC(c3ccc(Cl)cc3)=NNC2=O)cc1 (centres undefined)	-25.7	-1.5	-6.7	2.5	15.1	61.4*	47.6	0.8	0.5
CC1CCN(CCCCOc2cccc(C(C)C)c2)CC1	0.2	0.5	16.7	-14.9	-3.0	-7.0	x	x	x
CN(C)c1ccc(N2C(=NC(=O)CCc3ccccc3)SC3CS(=O)(=O)CC32)cc1 (centres undefined)	-10.3	-1.6	19.1	0.0	-18.3	-10.5	x	x	x
Cc1cc(C)c2c(=O)n3c(nc2c1)C(Cc1ccccc1)NC(=O)c1cc2ccccc2cc1-3 (centres undefined)	0.4	x	x	1.1	x	76.3*	37.8	-1.9	-11.3
O=C1CC(Nc2ccc3ccccc3c2)C(=O)N1Cc1ccccc1 (centres undefined)	-7.1	2.2	0.7	-4.6	-11.9	63.3*	24.4	0.3	4.7
COc1cccc(-c2nc(CS(=O)(=O)CC(=O)Nc3ccc(F)cc3F)c(C)o2)c1	8.6	0.1	-2.9	-6.0	4.8	1.5	x	x	x
O=C(NC(c1ccccc1)c1ccc2ccccc2n1)C1CCN(CCOc2ccc(Cl)cc2)CC1 (centres undefined)	5.3	x	x	-4.2	x	60.5*	58.8*	2.1	8.4
CN(C)CCNC(=O)c1ccc2c(c1)NC(=O)c1ccccc1S2	3.8	-4.1	4.8	2.2	2.4	-4.5	x	x	x
O=C(NCCc1ccc(Cl)cc1)C1CCN(S(=O)(=O)c2ccc(Br)s2)CC1	-2.7	-4.6	11.4	0.9	3.1	51.0*	11.5	-1.2	-9.6
O=[N+]([O-])c1ccc(CS(=O)c2ccccc2)cc1 (centres undefined)	2.2	x	6.5	-1.3	x	-1.0	x	x	x
